Values after ≈ are worked out from the molar mass of the structure shown.
test system: Aspergillus fumigatus; assay: Antifungal activity against Aspergillus fumigatus AF98003; type: functional
Outline: (§1)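 Growth-inhibition screen against the named strain, following a previously published protocol. The read-out is MIC80, reported in ng mL⁻¹. Fluconazole and itraconazole served as positive controls.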

| SMILES | MIC80 |
| --- | --- |
| N#Cc1ccc(CNCC(O)(Cn2cncn2)c2ccc(Cl)cc2Cl)cc1 (stereo not drawn) | 4.02 µg/mL (≈ 9.99 µM) |
| OC(CNCc1ccc(C(F)(F)F)cc1)(Cn1cncn1)c1ccc(Cl)cc1Cl (stereo not drawn) | 24 µg/mL (≈ 54 µM) |
| CN(Cc1ccc([N+](=O)[O-])cc1)CC(O)(Cn1cncn1)c1ccc(Cl)cc1Cl (stereo not drawn) | 1.96 µg/mL (≈ 4.49 µM) |
| CN(Cc1ccc(C#N)cc1)CC(O)(Cn1cncn1)c1ccc(Cl)cc1Cl (stereo not drawn) | 2.41 µg/mL (≈ 5.79 µM) |
| CN(Cc1ccc(C(F)(F)F)cc1)CC(O)(Cn1cncn1)c1ccc(Cl)cc1Cl (stereo not drawn) | 21.1 µg/mL (≈ 46 µM) |
| O=[N+]([O-])c1ccc(CNCC(O)(Cn2cncn2)c2ccc(Cl)cc2Cl)cc1 (stereo not drawn) | 27 µg/mL (≈ 64 µM) |
| Nc1ccc(CNCC(O)(Cn2cncn2)c2ccc(Cl)cc2Cl)cc1 (stereo not drawn) | 3.06 µg/mL (≈ 7.8 µM) |
| CN(Cc1ccc(N)cc1)CC(O)(Cn1cncn1)c1ccc(Cl)cc1Cl (stereo not drawn) | 2.32 µg/mL (≈ 5.71 µM) |
| CCC(C)n1ncn(-c2ccc(N3CCN(c4ccc(OC[C@H]5CO[C@](Cn6cncn6)(c6ccc(Cl)cc6Cl)O5)cc4)CC3)cc2)c1=O (stereo partly drawn) [ITRACONAZOLE] | 0.42 µg/mL (≈ 0.595 µM) |

test system: Candida albicans; assay: Antifungal activity against Candida albicans CA98001; type: functional; outline: as §1

| SMILES | MIC80 |
| --- | --- |
| N#Cc1ccc(CNCC(O)(Cn2cncn2)c2ccc(Cl)cc2Cl)cc1 (stereo not drawn) | 0.0028 µg/mL (≈ 0.00696 µM) |
| OC(CNCc1ccc(C(F)(F)F)cc1)(Cn1cncn1)c1ccc(Cl)cc1Cl (stereo not drawn) | 0.024 µg/mL (≈ 0.0539 µM) |
| CN(Cc1ccc([N+](=O)[O-])cc1)CC(O)(Cn1cncn1)c1ccc(Cl)cc1Cl (stereo not drawn) | 0.0006 µg/mL (≈ 0.00138 µM) |
| CN(Cc1ccc(C#N)cc1)CC(O)(Cn1cncn1)c1ccc(Cl)cc1Cl (stereo not drawn) | 0.00037 µg/mL (≈ 0.000889 µM) |
| CN(Cc1ccc(C(F)(F)F)cc1)CC(O)(Cn1cncn1)c1ccc(Cl)cc1Cl (stereo not drawn) | 0.03 µg/mL (≈ 0.0653 µM) |
| O=[N+]([O-])c1ccc(CNCC(O)(Cn2cncn2)c2ccc(Cl)cc2Cl)cc1 (stereo not drawn) | 0.006 µg/mL (≈ 0.0142 µM) |
| Nc1ccc(CNCC(O)(Cn2cncn2)c2ccc(Cl)cc2Cl)cc1 (stereo not drawn) | 18.8 µg/mL (≈ 48 µM) |
| CN(Cc1ccc(N)cc1)CC(O)(Cn1cncn1)c1ccc(Cl)cc1Cl (stereo not drawn) | 0.029 µg/mL (≈ 0.0714 µM) |
| OC(Cn1cncn1)(Cn1cncn1)c1ccc(F)cc1F [FLUCONAZOLE] | 0.19 µg/mL (≈ 0.62 µM) |

From ChEMBL document CHEMBL1141540, “Design, synthesis, and evaluation of 1-(N-benzylamino)-2-phenyl-3-(1H-1,2,4-triazol-1-yl)propan-2-ols as antifungal agents” (2008)
